Assay results from ChEMBL document CHEMBL2417530, “Coumarin derivatives protect against ischemic brain injury in rats” (Eur J Med Chem, 2013).
Calls of active or inactive are those of the source. The calls are words filed in the database; no cut-off is given here.

Columns and labels:
Rattus norvegicus [1] = assay: In vivo neuroprotective activity in iv dosed Sprague-Dawley rat transient middle cerebral artery occlusion model assessed as reduction of infarct size measured 24 hrs post reperfusion by TTC staining assay; assay type: functional, organism-based
Method in brief: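 Male Sprague-Dawley rats, 7 weeks, 260–280 g, under 10% chloral hydrate ip. Right MCA occluded 60 min by tip-burned 4-0 nylon thread via common carotid, then reperfused. Saline or drug given iv at reperfusion, ethanol as cosolvent. Killed 24 h later; six 2 mm slices in 1% TTC in PBS, 37 °C, 30 min. Infarct area traced as % of total area; n = 12.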

[2] = Cytotoxicity against rat PC12 cells assessed as cell proliferation at 10 uM by MTT assay relative to control; assay type: cell-based, PC-12; conditions: read-out: Activity
Method in brief: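 PC12 cells were grown in DMEM with 5% FBS, 5% horse serum and 2 mM glutamine at 37 °C, 5% CO2. They were seeded at 5×10^3 cells/well for 24 h, then exposed to 10 µM compound in full medium. Viability was read by MTT (5 mg/mL, 4 h) at 570 nm as % of control absorbance; n = 3.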

Cortex = assay: Drug uptake in Sprague-Dawley rat cortex at 2 x 10^-5 mol/kg, iv measured at 60 mins by LC-MS analysis; assay type: ADME, organism-based; conditions: in vivo, 1 h
Method in brief: (§1)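 Male Sprague-Dawley rats (260-280 g, n = 4) given a single iv dose of 6 mg/kg. Blood was taken from the jugular vein into heparin tubes under ether, and plasma was spun out and stored at -70 °C. After saline perfusion, cortex was homogenized in 2 volumes of water. Samples were precipitated with acetonitrile with internal standard added and quantified by LC-MS against a weighted linear calibration.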

Plasma = assay: Drug uptake in Sprague-Dawley rat plasma at 2 x 10^-5 mol/kg, iv measured at 60 mins by LC-MS analysis; assay type: ADME, organism-based; conditions: in vivo, 1 h; method in brief: as §1
[3] = Volume of distribution in Sprague-Dawley rat plasma at 2 x 10^-5 mol/kg, iv by LC-MS analysis; assay type: ADME, organism-based; conditions: 2e-05 mol/kg; method in brief: as §1
[4] = Terminal half life in Sprague-Dawley rat cortex at 2 x 10^-5 mol/kg, iv by LC-MS analysis; assay type: ADME, organism-based; conditions: 2e-05 mol/kg, read-out: beta t1/2; method in brief: as §1
Rattus norvegicus [5] = assay: Anti-ischemia activity in Sprague-Dawley rat transient middle cerebral artery occlusion model assessed as inhibition of cleaved caspase-3 protein expression in hippocampus at 1.5 to 6 mg/kg, iv measured 24 hrs post reperfusion by Western blot analysis relative to vehicle-treated control; assay type: functional, organism-based
Method in brief: (§2)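 Rats underwent 60 min intraluminal right MCA occlusion under chloral hydrate, then reperfusion, with iv saline or drug (1.5, 3.0, 6.0 mg/kg) at reperfusion. At 24 h they were saline-perfused and cortex and hippocampus lysed in RIPA buffer. Protein was BCA-normalized, run on SDS-PAGE and blotted for Bcl-2, Bax, cleaved caspase-3 and β-actin with ECL detection; n = 4.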

Rattus norvegicus [6] = assay: Anti-ischemia activity in Sprague-Dawley rat transient middle cerebral artery occlusion model assessed as inhibition of Bax protein expression in cerebral cortex at 1.5 to 6 mg/kg, iv measured 24 hrs post reperfusion by Western blot analysis relative to vehicle-treated control; assay type: functional, organism-based; method in brief: as §2
Rattus norvegicus [7] = assay: Anti-ischemia activity in Sprague-Dawley rat transient middle cerebral artery occlusion model assessed as inhibition of Bax protein expression in hippocampus at 1.5 to 6 mg/kg, iv measured 24 hrs post reperfusion by Western blot analysis relative to vehicle-treated control; assay type: functional, organism-based; method in brief: as §2

**Q.** What does the source list for `COc1cc(O)cc2oc(=O)c(N3CCN(C)CC3)c(C)c12`?
**A.** Activity (Rattus norvegicus [1]): Dose-dependent effect; viability at 10 µM [2]: 101%; Drug uptake (Cortex): Not Active; Drug uptake (Plasma): Not Active; Vd [3]: 0.084 L; half-life [4]: 15.5 min; inhibition (Rattus norvegicus [5]): Active; inhibition (Rattus norvegicus [6]): Active; inhibition (Rattus norvegicus [7]): Active
